# Experimental data as given in ChEMBL document CHEMBL1124310, “Antiinflammatory 2,6-di-tert-butyl-4-(2-arylethenyl)phenols” (J Med Chem, 1989).
# Legend:
# [1] = molecular target: T1, Polyunsaturated fatty acid 5-lipoxygenase (Homo sapiens) (UniProt P09917); experiment: Inhibitory activity against 5-lipoxygenase at 10 uM concentration
# T1 sequence (whole entry): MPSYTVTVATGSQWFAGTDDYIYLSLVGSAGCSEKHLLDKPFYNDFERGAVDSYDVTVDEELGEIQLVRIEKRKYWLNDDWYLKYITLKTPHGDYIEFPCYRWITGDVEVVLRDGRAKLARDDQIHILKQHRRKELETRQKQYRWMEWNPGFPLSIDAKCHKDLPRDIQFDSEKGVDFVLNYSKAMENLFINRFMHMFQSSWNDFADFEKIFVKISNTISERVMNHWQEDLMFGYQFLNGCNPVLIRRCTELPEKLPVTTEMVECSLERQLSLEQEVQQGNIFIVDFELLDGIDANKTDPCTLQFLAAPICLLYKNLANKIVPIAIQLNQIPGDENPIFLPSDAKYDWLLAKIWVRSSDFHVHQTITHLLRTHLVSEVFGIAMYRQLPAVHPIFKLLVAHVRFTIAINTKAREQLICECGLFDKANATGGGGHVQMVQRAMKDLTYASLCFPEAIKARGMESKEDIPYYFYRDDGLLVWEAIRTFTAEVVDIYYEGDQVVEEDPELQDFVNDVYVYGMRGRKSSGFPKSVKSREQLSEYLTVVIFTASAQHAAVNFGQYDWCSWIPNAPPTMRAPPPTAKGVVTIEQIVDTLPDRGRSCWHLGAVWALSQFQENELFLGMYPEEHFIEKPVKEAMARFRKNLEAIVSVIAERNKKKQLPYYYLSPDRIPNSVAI
# Outline: (§1)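 Human peripheral blood leukocytes (5 × 10^6/0.5 mL) in pH 7.2 phosphate buffer with 0.6 mM Ca2+ and 1.0 mM Mg2+ incubated with compound for 15 min at 37 °C with shaking. 5-HETE band area measured as % of total radioactivity. Inhibition = (1 − cmd/cntl) × 100; single determination in duplicate; ANOVA, p<0.05.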
# [2] = molecular target: T1, Polyunsaturated fatty acid 5-lipoxygenase (Homo sapiens); experiment: Inhibitory activity against 5-lipoxygenase at 1 uM concentration; outline: as §1
# Cyclooxygenase [3] = molecular target: T2, Cyclooxygenase (Homo sapiens, UniProt P35354+P23219); experiment: Inhibitory activity against Prostaglandin G/H synthase at 10 uM concentration; type: protein assay
# Outline: (§2)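 Human platelets (10^7/0.5 mL) in Ca2+-free pH 7 phosphate buffer incubated with compound for 15 min at 37 °C with shaking. Prostaglandin-thromboxane band areas measured as % of total radioactivity. Inhibition = (1 − cmd/cntl) × 100; single determination run in duplicate; ANOVA, p<0.05.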
# Cyclooxygenase [4] = molecular target: T2, Cyclooxygenase; experiment: Inhibitory activity against Prostaglandin G/H synthase at 1 uM concentration; type: protein assay; outline: as §2
# Rattus norvegicus [5] = experiment: Inhibitory activity against developing adjuvant-induced arthritis (Dev AA) in rat at 50 mg/kg concentration; type: functional
# Rattus norvegicus [6] = experiment: Inhibitory activity against developing adjuvant-induced arthritis (Dev AA) in rat at 5 mg/kg concentration; type: functional
# [7] = molecular target: T1, Polyunsaturated fatty acid 5-lipoxygenase (Homo sapiens); experiment: Inhibitory activity against lipoxygenase (LO) at 10 uM concentration; outline: as §1
# [8] = molecular target: T1, Polyunsaturated fatty acid 5-lipoxygenase (Homo sapiens); experiment: Inhibitory activity against lipoxygenase (LO) at 1 uM concentration; outline: as §1
# Rattus norvegicus [9] = experiment: Inhibitory activity against developing adjuvant-induced arthritis (Dev AA) in rat at 25 mg/kg concentration; type: functional
# Rattus norvegicus [10] = organism: Rattus norvegicus; experiment: Effective dose of compound to inhibit established adjuvant arthritis (EstAA) in rat; type: functional
# Outline: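 Arthritis induced in male Lewis rats with Mycobacterium butyricum adjuvant in the right hind footpad. Rats with arthritis established by day 14 after injection were selected, then dosed orally for 14 days. Noninjected paw volume measured by mercury displacement. % inhibition versus untreated arthritic controls.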
# Rattus norvegicus [11] = organism: Rattus norvegicus; experiment: Effective dose of compound to inhibit acetic acid induced writhing in rat was determined; type: functional
# Rattus norvegicus [12] = organism: Rattus norvegicus; experiment: Effective dose of compound to inhibit adjuvant-induced arthritis (Dev AA) in rat; type: functional
# Rattus norvegicus [13] = experiment: Effective dose of compound to inhibit carrageenan induced paw edema in rat was determined; type: functional
# Outline: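 Male CD rats (150 ± 10 g), 10 per group. Compound or vehicle (1% acacia in water) given orally 1 h before subplantar injection of 0.1 mL 1% carrageenan in saline into the right hind paw. Paw volume measured by mercury displacement before dosing and 3 h after carrageenan; the difference is the edema volume.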
# Rattus norvegicus [14] = organism: Rattus norvegicus; experiment: Dose of compound to produce a 50% ulcerogenic response in rats was determined; type: functional
# Outline: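 Ulcerogenic dose: value taken as the dose giving 50% response on a graded scale, 0% = no ulcers or redness in stomach or intestines, 100% = major lesions in both stomach and intestines. Method follows a cited procedure.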
# Rattus norvegicus [15] = experiment: Inhibitory activity against developing adjuvant-induced arthritis (Dev AA) in rat at 5 mg/kg concentration; decrease in paw volume statistically significant compared to control.; type: functional
# [16] = molecular target: T1, Polyunsaturated fatty acid 5-lipoxygenase (Homo sapiens); experiment: Inhibitory activity against lipoxygenase (LO) at 1 uM concentration; % inhibition not statistically different from control; outline: as §1
# Cyclooxygenase [17] = molecular target: T2, Cyclooxygenase; experiment: Inhibitory activity against Prostaglandin G/H synthase from human platelets was determined
SMILES,inhibition [1] [%],inhibition [2] [%],inhibition (Cyclooxygenase [3]) [%],inhibition (Cyclooxygenase [4]) [%],inhibition [7] [%],inhibition [8] [%],inhibition in vivo at 50 mg/kg (Rattus norvegicus [5]) [%],other results
CC(C)c1cc(/C=C/c2cccnc2)cc(C(C)C)c1O,–,–,–,–,87,73,–,inhibition in vivo at 25 mg/kg (Rattus norvegicus [9]): 17%
CCC(C)(C)c1cc(/C=C/c2cccs2)cc(C(C)(C)CC)c1O,–,–,–,–,–,10,–,inhibition in vivo at 25 mg/kg (Rattus norvegicus [9]): 40%
Cc1cc(/C=C/c2cccnc2)cc(C(C)(C)C)c1O,–,–,–,–,85,75,–,inhibition in vivo at 25 mg/kg (Rattus norvegicus [9]): 22%
CC(C)(C)c1cc(/C=C/C(=O)c2cccs2)cc(C(C)(C)C)c1O,84,39,75,44,–,–,8,–
CCC(C)(C)c1cc(/C=C/c2cccnc2)cc(C(C)(C)CC)c1O,–,–,–,–,–,27,–,inhibition in vivo at 25 mg/kg (Rattus norvegicus [9]): 50%
CC(C)(C)c1cc(C(=O)c2cccs2)cc(C(C)(C)C)c1O [PRIFELONE],–,–,–,–,82,17,–,inhibition in vivo at 25 mg/kg (Rattus norvegicus [9]): 96%; inhibition in vivo at 5 mg/kg (Rattus norvegicus [6]): 24%
CC(C)c1cc(/C=C/c2cccs2)cc(C(C)C)c1O,–,–,–,–,–,82,–,–
CC(C)(C)c1cc(/C=C2\CCOC2=O)cc(C(C)(C)C)c1O,67,34,–,–,–,–,–,inhibition in vivo at 25 mg/kg (Rattus norvegicus [9]): 63%; inhibition in vivo at 5 mg/kg (Rattus norvegicus [6]): 39%
Oc1ccc(/C=C/c2cccnc2)cc1,41,–,5,28,–,–,–,–
CC(C)(C)c1cc(C/C=C/c2cccs2)cc(C(C)(C)C)c1O,–,–,–,–,49,–,–,inhibition [16]: 7%
CC(C)(C)c1cc(/C=C/c2cccs2)cc(C(C)(C)C)c1O,–,–,–,–,88,25,77,IC50 (Cyclooxygenase [17]): 0.063 µM; inhibition in vivo at 5 mg/kg (Rattus norvegicus [15]): 57%
CC(C)(C)c1cc(C(=O)/C=C/c2ccsc2)cc(C(C)(C)C)c1O,69,16,83,73,–,–,13,–
CC(C)(C)c1cc(/C=C/C(=O)c2ccsc2)cc(C(C)(C)C)c1O,–,53,80,56,91,–,0,–
CC(C)(C)c1cc(CCc2cccnc2)cc(C(C)(C)C)c1O,–,–,–,–,63,13,–,inhibition in vivo at 25 mg/kg (Rattus norvegicus [9]): 3%
CC(C)(C)c1cc(/C=C/c2cccnc2)ccc1O,–,–,–,–,81,29,–,inhibition in vivo at 25 mg/kg (Rattus norvegicus [9]): 3%
CC(C)(C)c1cc(C(=O)/C=C/c2cccs2)cc(C(C)(C)C)c1O,–,10,83,72,59,–,0,–
CCOC(=O)/C(=C\c1cc(C(C)(C)C)c(O)c(C(C)(C)C)c1)c1cccnc1,83,23,78,54,–,–,24,–

# The next lines start with results.
inhibition [1] [%],inhibition [2] [%],inhibition (Cyclooxygenase [3]) [%],inhibition (Cyclooxygenase [4]) [%],inhibition [7] [%],inhibition [8] [%],SMILES,inhibition in vivo at 50 mg/kg (Rattus norvegicus [5]) [%],other results
27,6,52,12,–,–,Cc1ccc(/C=C/c2cc(C(C)(C)C)c(O)c(C(C)(C)C)c2)cc1,97,inhibition in vivo at 5 mg/kg (Rattus norvegicus [6]): 55%
–,–,–,–,6,–,CC(C)(C)c1cc(/C=C/c2ccncc2)cc(C(C)(C)C)c1O,0,–
59,21,73,24,–,–,CC(C)(C)c1cc(/C=C/c2ccc[n+]([O-])c2)cc(C(C)(C)C)c1O,–,inhibition in vivo at 25 mg/kg (Rattus norvegicus [9]): 26%
–,–,–,–,88,34,CC(C)(C)c1cc(/C=C/c2ccccn2)cc(C(C)(C)C)c1O,74,inhibition in vivo at 5 mg/kg (Rattus norvegicus [6]): 36%
–,–,–,–,84,26,CC(C)(C)c1cc(/C=C/c2cccnc2)cc(C(C)(C)C)c1O,82,ED50 (Rattus norvegicus [10]): 4 mg/kg; ED50 (Rattus norvegicus [11]): 3.9 mg/kg; ED50 (Rattus norvegicus [12]): 2.1 mg/kg; ED50 (Rattus norvegicus [13]): 16.5 mg/kg; UD50 (Rattus norvegicus [14]): 202 mg/kg; inhibition in vivo at 5 mg/kg (Rattus norvegicus [15]): 56%
–,–,–,–,28,19,CC(C)(C)c1cc(/C=C/c2ccc(Cl)s2)cc(C(C)(C)C)c1O,45,–
–,–,–,–,12,18,COc1ccc(/C=C/c2cc(C(C)(C)C)c(O)c(C(C)(C)C)c2)cc1,0,–
3,18,-5,-16,–,–,CC(C)(C)c1cc(/C=C/c2ccc(Cl)c(Cl)c2)cc(C(C)(C)C)c1O,10,–
16,6,66,31,–,–,CC(C)(C)c1cc(/C=C/c2ccc(Cl)cc2)cc(C(C)(C)C)c1O,42,–
–,19,18,9,22,–,CC(C)(C)c1cc(/C=C/c2cccc(C(F)(F)F)c2)cc(C(C)(C)C)c1O,0,–
–,–,–,–,81,9,CC(C)(C)c1cc(/C=C/c2ccsc2)cc(C(C)(C)C)c1O,62,inhibition in vivo at 5 mg/kg (Rattus norvegicus [6]): 31%
–,–,–,–,20,12,COc1ccc(/C=C/c2cc(C(C)(C)C)c(O)c(C(C)(C)C)c2)cc1OC,26,–
14,12,79,34,–,–,CC(C)(C)c1cc(/C=C/c2ccccc2)cc(C(C)(C)C)c1O,42,–
–,10,53,21,–,–,CC(C)(C)c1cc(/C=C/c2ccccc2C(=O)O)cc(C(C)(C)C)c1O,–,–
46,23,70,52,–,–,CC(C)(C)c1cc(/C=C/c2ccc(F)cc2)cc(C(C)(C)C)c1O,58,–
